NR2E3 ag-1: activates human NR2E3 receptor | Q9Y5X4 | CHO-S Gal4-NCOR/VP16-NR2E3 two-hybrid, luciferase | inhibition of corepressor binding, % at 3.98 µM | 0.35% of 360,000 active | AID 602229;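 active means inhibition above the mean of all tested compounds plus 3 SD, cut at about 70% in these data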;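 further: higher means lower luciferase signal from less NR2E3 corepressor binding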
NR2E3 ag-2: agonists of human nuclear receptor NR2E3; Q9Y5X4; GST-NR2E3/biotin-RetCOR TR-FRET, 1536-well; inhibition of corepressor binding, % at 4.78 µM; 0.12% of 320,000 active; AID 2300;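 active means percent inhibition above the cutoff of mean plus 3 SD of all tested compounds, set per screening campaign, cut at about 20% in these data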
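System: GST-tagged NR2E3 plus biotinylated RetCOR corepressor; Buffer or medium: pH 7.5 Tris-based buffer; Probe or stimulus: RetCOR corepressor, biotinylated, 7 nM; Doses: compound at 4.8 µM, single dose; Schedule: 5 h incubation at 4 °C; Technique: time-resolved FRET; Evaluation: percent inhibition of TR-FRET ratio; Replication: one well per compound, singlicate testing.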
PG9 binder: binds the HIV-1 gp120 antibody PG9. TR-FRET gp120-PG9 antibody binding. inhibition, % at 6.7 µM. 0.43% of 360,000 active; in the data active means inhibition above about 8.5%
NR1D1 modulator: modulators of human Rev-erb alpha DNA binding | Rev-erbα–FITC-DNA binding, fluorescence polarization, 90 min | activity, % at 10 µM | 0.79% of 370,000 active | AID 1259318;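 active means activity above about 14%, limit read from the data; passing the limit was not always enough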
Target sequence (P20393 whole entry, looked up): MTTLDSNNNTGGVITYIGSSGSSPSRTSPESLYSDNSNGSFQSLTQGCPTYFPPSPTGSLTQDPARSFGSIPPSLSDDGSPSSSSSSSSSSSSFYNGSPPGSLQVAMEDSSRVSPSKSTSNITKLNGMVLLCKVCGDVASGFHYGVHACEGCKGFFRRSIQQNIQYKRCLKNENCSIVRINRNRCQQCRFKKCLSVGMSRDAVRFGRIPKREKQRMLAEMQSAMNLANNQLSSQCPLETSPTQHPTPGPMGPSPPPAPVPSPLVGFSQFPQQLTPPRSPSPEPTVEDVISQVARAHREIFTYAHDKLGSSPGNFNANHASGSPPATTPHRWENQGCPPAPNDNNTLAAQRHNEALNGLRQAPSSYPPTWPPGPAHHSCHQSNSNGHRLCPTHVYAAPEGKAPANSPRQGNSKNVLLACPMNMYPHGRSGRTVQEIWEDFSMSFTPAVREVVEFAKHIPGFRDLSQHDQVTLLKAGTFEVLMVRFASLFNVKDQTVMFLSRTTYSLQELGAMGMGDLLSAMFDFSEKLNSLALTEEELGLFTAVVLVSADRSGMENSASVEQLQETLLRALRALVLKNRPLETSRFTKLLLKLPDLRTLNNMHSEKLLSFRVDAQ
NR2E3 ag confirm: NR2E3 agonism confirmed in two-hybrid assay; shares compounds with NR2E3 ag-1; CHO-S mammalian two-hybrid NR2E3-NCOR, luciferase luminescence; inhibition, % at 3.98 µM; 51% of 2,300 active; AID 624378;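 active means average inhibition above a cutoff equal to the mean inhibition of all tested compounds plus one SD, cut at about 70% in these data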
VP16 counter: GAL4-VP16 reporter inhibition in NR2E3 agonist counterscreen; shares compounds with NR2E3 ag-1; CHO-S GAL4-VP16 luciferase reporter, luminescence; inhibition, % at 3.98 µM; 29% of 2,300 active; AID 624379;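 active means mean inhibition above a cutoff equal to the average over all tested compounds plus one standard deviation, cut at about 70% in these data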;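 further: luciferase from a UAS reporter driven by GAL4-VP16 transactivation; higher means less reporter light so more repression of VP16 activity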
Numbers stand for hits; - = inactive; . = no result given. The list is not random: actives were taken first. Their share in the collection is about 1.5%.

SMILES	NR2E3 ag-1	NR2E3 ag-2	PG9 binder	NR1D1 modulator	NR2E3 ag confirm	VP16 counter
CC(C)(N[C@@H](Cc1c[nH]c2ccccc12)C(=O)NCCCc1ccccc1)C(=O)NCc1ccccc1	.	.	.	-	.	.
Nc1nc2ccccc2cc1C(=O)NCCCCc1ccccc1	96	.	.	.	97	90
COc1ccccc1NS(=O)(=O)c1ccc2oc(SC(C)C(=O)N3CCNC3=O)nc2c1 (stereo not given)	-	-	-	-	-	-
COc1ccc(-c2c(Cc3ccccc3)nc(NC(=O)c3ccccc3F)n2C)cc1	.	.	.	-	.	.
Cc1ccccc1-c1cc(C(=O)Nc2sc(C(=O)OC(C)C)c(C)c2C#N)c2ccccc2n1	92	-	-	-	100	88
CCCOc1ccc(F)cc1-c1cc(C(=O)NCc2ccc(C(F)(F)F)cc2)[nH]n1	-	.	.	.	-	-
Cc1ccc(C(=O)NN2C(=O)/C(=C/c3cn(C)c4ccccc34)SC2=S)cc1	-	-	-	-	.	.
CC(=O)c1c(C)oc2ccc(N(C(C)=O)S(=O)(=O)c3ccc(F)cc3C)cc12	-	-	-	-	.	.
Cc1cc(-c2ccc(N=Nc3ccc4c(S(=O)(=O)O)cc(S(=O)(=O)O)c(N)c4c3O)c(C)c2)ccc1N=Nc1ccc2c(S(=O)(=O)O)cc(S(=O)(=O)O)c(N)c2c1O	.	.	.	-	.	.
C(=Cc1cnc2ccccc2n1)c1ccc2c(c1)OCO2	-	.	-	-	-	-
CCC(C)C1NC(=O)C(CCN)NC(=O)C(NC(=O)C(CCN)NC(=O)C(NC(=O)C(CCN)NC(=O)CCCCC(C)C)C(C)O)CCNC(=O)C(C(C)O)NC(=O)C(CCN)NC(=O)C(CCN)NC(=O)C(C(C)CC)NC1=O (stereo not given)	.	.	.	-	.	.
CO[C@H]1O[C@H](CO)[C@H](O[C@@H]2OC(C(=O)O)[C@@H](O[C@H]3O[C@H](COS(=O)(=O)O)[C@H](O[C@@H]4OC(C(=O)O)[C@@H](O[C@H]5O[C@H](CO)[C@H](O[C@@H]6OC(C(=O)O)[C@@H](O[C@H]7O[C@H](COS(=O)(=O)O)[C@H](O[C@@H]8OC(C(=O)O)=C[C@H](O)C8OS(=O)(=O)O)[C@H](O)[C@H]7NC(C)=O)[C@H](O)[C@H]6O)[C@H](O)[C@H]5NC(C)=O)[C@H](O)[C@H]4O)[C@H](O)[C@H]3NC(C)=O)[C@H](O)[C@H]2O)[C@H](O)[C@H]1NC(C)=O (stereo not given in full)	.	.	.	-	.	.
Cc1ccc(Cc2cnc(N3C(=N)SC(C)C3=O)s2)cc1 (stereo not given)	101.5	-	-	-	100.6	-
CSc1nnc(NC(=O)c2nc(S(=O)(=O)Cc3cccc(C)c3)ncc2Cl)s1	-	-	-	-	-	-
CCC1CCCCN1S(=O)(=O)c1ccc(NC(=O)c2ccncc2)cc1 (stereo not given)	96	-	-	-	-	-
O=C(C1CCN(c2ncnc3c2sc2cccc(F)c23)CC1)N1CCCCC1	.	.	.	-	.	.
O=C1C=CC2(O[C@H](c3ccccc3)[C@@H](c3ccccc3)O2)[C@H](Sc2ccccc2O)C1	-	.	-	-	92.0	-
COc1ccc(CC(=O)OCc2cc3cccc(C)c3[nH]c2=O)cc1	-	-	.	-	.	.
N#C/C(=N\Nc1cccc(C(F)(F)F)c1)C(=O)c1ccsc1	80	-	-	-	98	-
CCOC(=O)c1cnc(-n2nc(C)cc2C)nc1NC	-	-	-	-	.	.
CC(=O)c1c(C)oc2ccc(N(C(C)=O)S(=O)(=O)c3ccc(Br)cc3)cc12	89.9	-	-	-	90.4	72.6
CCN1CCN(Cc2ccc(NC(=O)c3cc(NC(=O)c4ccno4)cc(OC)c3)cc2C(F)(F)F)CC1	-	-	-	-	.	.
Cc1ccc(CSc2nnc(-c3cc(-c4ccc(C)cc4)n[nH]3)n2N)cc1	.	.	.	-	.	.
O=S(=O)(CCC1CCCCN1)c1ccccc1 (stereo not given)	-	-	-	-	.	.
Cc1cc(/C=N/n2cnnc2)c(C)n1-c1ccc(OCc2ccccc2F)cc1	-	-	-	-	96	79
SMILES	NR2E3 ag-1	NR2E3 ag-2	PG9 binder	NR1D1 modulator	NR2E3 ag confirm	VP16 counter
Cc1nn(Cc2ccc(C(=O)NC(C)(C)C)o2)c(C)c1Br	-	-	-	-	-	-
CC1(C)C(=O)Nc2ccccc2N1C(=O)COC(=O)Cc1c(F)cccc1Cl	-	-	-	-	.	.
Nc1cc2c(cc1Cl)-c1ccc([N+](=O)[O-])cc1C2=NO	-	.	-	-	-	-
COc1ccc(-n2c(SCC(=O)NNC(=S)Nc3ccccc3)nc3ccccc3c2=O)cc1	.	.	.	-	.	.
C=C(C(=O)c1ccccc1)C(C)C(=C)C(=O)c1ccccc1	-	-	-	-	79	-
Cc1nc(SCc2nc3c(C)cccc3[nH]2)c2oc3ccccc3c2n1	-	.	-	-	.	.
C[C@@H]1CC2C3C[C@H](F)C4=CC(=O)C=C[C@]4(C)[C@@]3(F)[C@@H](O)C[C@]2(C)[C@@]1(O)C(=O)CO (stereo not given in full)	.	.	.	-	.	.
Cc1ccc(C)c(N2CCN(S(=O)(=O)c3csc(C(N)=O)c3)CC2)c1	-	-	-	-	-	-
Cc1cc(-n2c(C)cc(C(=O)CSc3ncnc4ccccc34)c2C)no1	92	-	-	-	97	86
O=S1(=O)c2c(cccc2N2CC[C@@H](O)C2)O[C@@H]2CCN1C2	.	.	.	-	.	.
C=Cc1c(C)/c2[n-]/c1=C\c1[n-]c(c(CC)c1C)/C=c1\[n-]c3c(c1C)C(=O)C(C(=O)O)C=3c1[n-]c(c(C)c1CCC(=O)O)\C=2.[Cu] (stereo not given)	.	.	.	-	.	.
Cc1cccc(C)c1-n1nnnc1C1(C)CN(S(C)(=O)=O)CC(=O)N1Cc1ccc(F)cc1 (stereo not given)	.	.	.	-	.	.
O=S(=O)(Nc1cccnc1Cl)c1ccc(-c2ccccc2)cc1	-	-	-	-	-	-
CCc1cccc(NC(=O)Cc2ccc(OC)c(OC)c2)c1	-	-	-	-	.	.
CN=c1scc(-c2ccccc2F)n1/N=C/c1ccc[nH]1	97	-	-	-	90	80
O=C1c2cc([N+](=O)[O-])ccc2-c2cc(Cl)c(NC(=O)C(F)(F)F)cc21	-	.	-	-	.	.
O=C(c1cc(Cl)cc(Cl)c1)N1CC[C@H]2[C@H](CCCN2Cc2cc(F)cc(F)c2)C1	.	.	.	-	.	.
Cc1c(C(C)C)c(=O)n(-c2ccc(S(=O)(=O)NC3CCCCC3)cc2)n1C	72	-	-	-	87	-
CCCCCCCCn1c(=O)c(C(=O)OC)c(N)c2ccccc21	-	-	-	-	85	-
CCc1nc(N)c(C#N)c(-c2ccc(F)cc2)c1C	-	-	-	-	.	.
CC(=O)c1c(C)oc2ccc(N(C(C)=O)S(=O)(=O)c3cccc4cccnc34)cc12	86.2	-	-	-	94.5	74.1
CCC[C@H]1[C@@H](OC(=O)NCc2ccc(Cl)cc2)CC[C@@]23CCCN2C(=O)CCC[C@@H]13	.	.	.	-	.	.
Cc1ccccc1CCNC(=O)C1CCC(=O)N(C2CCCCCC2)C1 (stereo not given)	-	-	-	-	.	.
COC(=O)c1c(C)oc2ccc(N(C(C)=O)S(=O)(=O)c3ccccc3)cc12	97.9	-	-	-	84.5	-
COc1ccc(S[C@]2(C(=O)N3CCN(C(C)=O)CC3)CC(=O)N(S(=O)(=O)c3ccc(F)cc3)[C@@H]2c2ccc(OC)cc2)cc1	.	.	.	-	.	.
COc1ccc(CNC(=O)c2ccc3ccccc3n2)cc1OC	85	-	-	-	-	-
Cc1[nH]n2c(=O)cc(C(C)(C)C)nc2c1-c1ccccc1	-	-	-	-	100	96
CCCCc1cc(=O)oc2cc(OCC(=O)N3CCc4ccccc43)ccc12	-	-	-	-	.	.
CC(C)CNC(=O)c1cc2nc3c(c(C(F)(F)F)n2n1)CCc1ccccc1-3	-	-	-	-	.	.
